The sample as a whole holds a higher share of hits than the screen did.
ROMK mod = human ROMK K+ channel modulation, primary screen | P48048 | Tet-inducible ROMK, thallium flux fluorescence; actives lie on both sides | actives 2% (n = 130,000) | B-score at 10 µM | AID 1918;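 active = signal ratio slope over the read window, or its plate-corrected B-score, at least 3 SD from the plate mean, either direction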;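 note: B-score of the F/F0 ratio slope over 7 to 12 s after thallium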
Target sequence (P48048 whole entry, looked up): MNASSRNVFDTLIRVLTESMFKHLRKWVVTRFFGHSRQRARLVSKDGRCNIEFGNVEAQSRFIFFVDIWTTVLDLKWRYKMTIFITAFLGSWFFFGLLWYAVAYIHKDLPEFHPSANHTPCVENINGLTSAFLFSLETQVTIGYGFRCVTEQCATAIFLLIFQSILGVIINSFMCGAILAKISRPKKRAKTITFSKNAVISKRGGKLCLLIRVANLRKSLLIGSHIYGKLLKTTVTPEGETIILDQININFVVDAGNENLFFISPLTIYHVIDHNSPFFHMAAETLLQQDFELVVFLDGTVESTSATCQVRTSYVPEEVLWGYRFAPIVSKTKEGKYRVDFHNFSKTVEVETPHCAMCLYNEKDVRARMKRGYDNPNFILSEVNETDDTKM
Calb biofilm kill = mixture kills Candida albicans biofilm cells; inhibition, % at 7.6 µM; AID 1242; actives 0.02% (n = 120,000); C. albicans biofilm persisters + clotrimazole, fluorescence viability; primary screen in compound mixtures of four per well;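 note: compounds exposed to preformed 24 h biofilms for 48 h; 0% = untreated biofilm control and 100% = clotrimazole plus chlorhexidine kill blank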
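Test system: C. albicans biofilms. Buffer or medium: RPMI/MOPS medium, pH 7.0. Timing: 48 h compound exposure at 37 °C. Technique: Alamar Blue fluorescence. Evaluation: percent inhibition of biofilm viability.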
ROMK hit retest = confirmation of human ROMK potassium channel modulators. shares compounds with ROMK mod. ROMK thallium flux, fluorescence ratio; active compounds read low. normalized thallium flux (F/F0 slope) at 10 µM. actives 54% (n = 3,000). AID 1917;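 active = Flux at 10 µM at least 3 SD below or above vehicle control mean in one or both replicates; inconclusive = no clear call, values can overlap the other calls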
Starred values were filed as active, the others as inactive; u = inconclusive; x = no result shown.

SMILES	ROMK mod	Calb biofilm kill	ROMK hit retest
CCOC(=O)C1(CCOc2ccccc2)CCN(Cc2ccc(COC)o2)CC1	-0.275	17.6	x
CCCOc1ccc(C2C(C(=O)c3ccco3)=C(O)C(=O)N2CCN2CCOCC2)cc1OC (configuration not stated)	0.225	x	x
Cc1cc(C)c2nc3nc(C)c(C)cc3c(N)c2c1	-1.46	12.7	x
COc1ccc(CN2CCSCC2)cc1C	3.33*	x	0.0809
CCOc1cc(/C=C(\C#N)C(N)=O)ccc1OS(=O)(=O)c1ccccc1	-4.95*	6.4	0.0329*
Clc1cccc2c1Sc1ccccc1CC2N1CCNCC1 (configuration not stated)	-3.15*	9.0	0.0507*
CC(C)C(NC(=O)c1ccc(C(C)(C)C)cc1)C(=O)NCC(c1ccccc1)N(C)C (configuration not stated)	x	-0.1	x
CN(C)c1ccc(/C=C(\C#N)C(=O)c2ccccc2)cc1	x	22.3	0.0655*
Cc1cc(Sc2nc(N)ncc2[N+](=O)[O-])ncn1	0.0143	3.0	x
Cc1ncoc1C(=O)Nc1ccc2c(c1)OCCO2	-0.0868	x	x
Clc1ccc2c(c1)C(N1CCNCC1)Cc1ccccc1S2 (configuration not stated)	x	10.0	x
CC(C)CCNC(=O)NC(=O)CSc1ncccn1	0.212	16.6	x
CCCOC(=O)c1ccc(-c2ccc(C=O)o2)cc1	0.0127	11.8	x
O=c1cc2c(nn1Cc1ccccc1)-c1ccccc1CC2	0.165	17.1	x
COC(=O)Cn1c2ccccc2c2nc(=O)cc(C)n21	-0.809	8.1	x
O=C(CCc1nnc(CCCc2ccccc2)o1)NCC(F)(F)F	0.299	-0.5	x
O=C(C1CCCN(S(=O)(=O)c2ccccc2[N+](=O)[O-])C1)N1CCCC1 (configuration not stated)	x	22.9	x
COc1ccc(OC)c(-c2c[n+](=O)c3c(n2[O-])CCCC3)c1	-0.678	x	x
c1cc2c(cc1C1CCCCC1)c1c3n2CCCNC3CCC1 (configuration not stated)	-0.502	8.5	x
Cc1ccc(NC(=S)N(Cc2ccc(Cl)cc2)Cc2ccc(C(=O)O)cc2)cc1Cl	0.698	2.2	x
COC(=O)c1ccccc1-c1ccc(C(c2c(C)[nH][nH]c2=O)c2c(C)[nH][nH]c2=O)o1	-3.82*	-1.3	u
Cc1ccc(NC(=O)ON=C2CCCC2)cc1	0.106	6.1	x
O=C(Nc1cccc(Cl)c1)Nc1cc(S(=O)(=O)N2CCCCC2)ccc1Cl	x	13.8	x
COc1ccc(OC)c(NC(=O)COC(=O)c2ccc(-n3cnnn3)cc2)c1	1.13	x	x
C=CCOc1ccc(Br)cc1CNC(C)(C)CO	x	9.7	x
SMILES	ROMK mod	Calb biofilm kill	ROMK hit retest
CCOc1ccc(C(C(=O)NC2CCCCC2)N(C(=O)Cc2cccs2)c2ccc(-n3cnnn3)c(OC)c2)cc1 (configuration not stated)	-1.44	10.3	x
COc1ccccc1C(=O)NCC(=O)NNc1ncnc(N)c1[N+](=O)[O-]	0.161	14.0	x
CN(C(=O)Cn1cccc1C1=NC(c2ccccc2)CO1)c1ccccc1 (configuration not stated)	0.0386	11.6	x
COc1ccc2cc(CN(CC3CCCO3)S(=O)(=O)c3ccccc3Cl)c(=O)[nH]c2c1 (configuration not stated)	-1.03	x	x
N#CCc1c(C#N)c(N)nc(N2CCN(Cc3ccc4c(c3)OCO4)CC2)c1C#N	-5.57*	x	0.0483*
CN(C)/C=C1\SC(=S)N(c2ccc(F)cc2)C1=O	x	30.4	x
NC1=NC(c2ccc(Cl)cc2)C(C(=O)c2ccccc2)N1 (configuration not stated)	-0.0162	26.1	x
CCOc1cc(C2C3=C(CC(C)(C)CC3=O)Nc3n[nH]c(C)c32)ccc1O (configuration not stated)	-0.52	13.9	x
COC(=O)C1CCN(C(=O)COC(=O)c2n[nH]c3ccccc23)CC1	-0.0642	x	0.0767
CC(=O)NC(Nc1c(C)n(C)n(-c2ccccc2)c1=O)C(Cl)(Cl)Cl (configuration not stated)	x	7.0	x
Cc1ccc(Nc2nc(N)nc(CN3CCN(Cc4ccc5c(c4)OCO5)CC3)n2)c(C)c1	-0.766	x	x
CCCN1CCC(NC(=S)Nc2ccc([N+](=O)[O-])cc2)CC1	-4.43*	-0.2	0.0563*
COc1cc(NC(=O)CN2CCC(C)CC2)c(C)cc1[N+](=O)[O-]	x	16.6	x
COc1ccc(NC(=O)COC(=O)CCNS(=O)(=O)c2ccccc2)cc1OC	-0.57	2.8	x
COc1ccc(CN(C)C(=O)CCl)cc1	-0.483	15.4	x
CC(C)NC(=S)N/N=C/C1=CCC2CC1C2(C)C (configuration not stated)	-0.0536	9.5	x
Cn1c(=O)n(C)c2cc(NS(=O)(=O)c3ccc4c(c3)CCCC4)ccc21	-2.03*	x	u
O=C(Nc1ccc(S(=O)(=O)N2CCCC2)cc1)c1ccc(CN2CCOCC2)cc1	-1.21	x	x
CCn1c(O)c(N=NC(=O)c2ccc(CSc3nncn3C)cc2)c2ccccc21	-3.43*	12.9	0.0717
O=C(Nc1cc([N+](=O)[O-])ccc1Cl)c1ccc2c(c1)OCO2	1.43	3.2	x
COc1cccc2[nH]c3c(N4CCc5ccccc5C4)ncnc3c12	-0.506	15.1	x

Source: PubChem BioAssay (several laboratories)
